Consider 95 compounds from ChEMBL document CHEMBL4513216, “Probing the Open Global Health Chemical Diversity Library for Multistage-Active Starting Points for Next-Generation Antimalarials” (ACS Infect Dis, 2020).

A short description of this data set: Toxicity liver stage against HepG2, at 10uM. Details: test concentration 10 uM, cell line HepG2-A16-CD81EGFP. To be noted: human, HepG2-A16-CD81EGFP cells; read-out: INHIBITION
Type of data set: cell-based. In short, it runs like this:
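Uninfected HepG2-A16-CD81EGFP cells, 3 × 10^3 per well, 1536-well, plated on prespotted compound at 10 μM final, parasite-free screening media added to match infected plates; puromycin 10 μM positive, DMSO 0.5% negative; run in parallel with 48 h PbLuc assay at 37 °C, 5% CO2; viability by CellTiter-Glo luminescence, normalized to controls.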
For `Cc1cccc2c1nc1n2[C@@H](CNC(=O)C2CCOCC2)COC1`, the cytotoxicity at 10 µM is -1.47%.
Consider `COc1ccc2c(c1)nc1n2[C@@H](CNCc2ccccc2)COC1`, for which the cytotoxicity at 10 µM was -0.201%.
`COCC(=O)N1CCN(C(=O)C2CCCCC2)[C@@H](C(=O)OC)C1`: the cytotoxicity at 10 µM stood at 1.08%.
As for `COc1cnc(CSc2nnc(C)s2)cc1OCC(=O)NC1CCCC1`, the cytotoxicity at 10 µM stood at 3.43%.
On to `CCCC(O)CN1CC(C)(C)CN(C(=O)c2ccc(SC)cc2)CC1=O` (stereo not given), for which the cytotoxicity at 10 µM was -4%.
For the compound `CCS(=O)(=O)N1CCC(OC)c2ccccc2N(CC(=O)NC)C(=O)C1` (stereo not given), the cytotoxicity at 10 µM was -1.42%.
With `CC(C)C[C@H](NC(=O)N1CCC(Cc2ccccc2)CC1)C(=O)O`, the cytotoxicity at 10 µM was -4.13%.
On to `C[C@@H](O)CNC(=O)c1nc(CC(=O)Nc2ccccc2)no1`, for which the cytotoxicity at 10 µM came to 7.49%.
For `Cc1nn(C2CCS(=O)(=O)C2)c(O)c1Cc1ccc(Br)cc1` (stereo not given), the cytotoxicity at 10 µM was -41.6%.
With `COc1ccc(N2CCN(C(=O)c3nc(Cl)sc3C(C)C)CC2)cc1`, the cytotoxicity at 10 µM worked out at 3.17%.
With `Cc1noc(C2CN(CC(=O)NCC3CCCO3)C2)n1` (stereo not given), the cytotoxicity at 10 µM was -2.56%.
Regarding `O=C(c1ccsc1)N1CC(c2nc(-c3ccc[nH]c3=O)no2)C1`, the cytotoxicity at 10 µM is -7.39%.
As for `COc1nn(C)cc1C(=O)N1CCC(c2nnc(-c3ccsc3)o2)CC1`, the cytotoxicity at 10 µM was found to be 8.08%.
Turning to `Fc1cnc(N2CCO[C@H]3CN(CC4CCOC4)C[C@H]32)nc1` (stereo not given in full), the cytotoxicity at 10 µM was found to be 12.3%.
As for `COC(=O)c1sc(C(F)(F)F)cc1OC`, the cytotoxicity at 10 µM worked out at 4.69%.
For `CC(C)c1cc(C(F)(F)F)n2nc(C3CCN(S(C)(=O)=O)C3)cc2n1` (stereo not given), the cytotoxicity at 10 µM was -1.14%.
As to `CC1=NOC2(CCN(Cc3c[nH]c4ccccc34)CC2)C1`, the cytotoxicity at 10 µM was found to be 4.54%.
For `Cc1nc(Cn2cnc3c(c(Br)nn3C)c2=O)cs1`, the cytotoxicity at 10 µM was 8.84%.
`Cc1cc(NC(=O)N2CCN(C)CC2C)n(Cc2ccccc2)n1` (stereo not given): the cytotoxicity at 10 µM was determined as 11.4%.
As to `CCOc1c(F)cccc1C(=O)N(CC)C(C)c1cccnc1` (stereo not given), the cytotoxicity at 10 µM is 11.8%.
As for `CC(C)c1nc2n(n1)CC(NCc1cc3ccccc3o1)CC2` (stereo not given), the cytotoxicity at 10 µM is -3.61%.
Turning to `Cn1c(C2CC2)nc2c1CCN(Cc1nc3ccccc3s1)C2`, the cytotoxicity at 10 µM is -4.69%.
As to `COCCSCC(=O)NCc1ccc(N(C)C)nc1`, the cytotoxicity at 10 µM was 9.15%.
For `CCc1nc(C)c(C(C)N(C)CCc2ccccn2)s1` (stereo not given), the cytotoxicity at 10 µM is -6.51%.
As for `O=C1NCC(C(=O)N(Cc2ccc(C(F)(F)F)cc2)C2CC2)N1` (stereo not given), the cytotoxicity at 10 µM was determined as 4.54%.
On to `Cc1oncc1C(=O)NCC(c1ccccc1Cl)N1CCOCC1` (stereo not given), for which the cytotoxicity at 10 µM worked out at 10.7%.
Regarding `CC1(NC(=O)Cc2cccs2)CCS(=O)(=O)C1` (stereo not given), the cytotoxicity at 10 µM worked out at 8.39%.
With `COCCn1nc(C(=O)N(C)Cc2ccc3ccccc3c2)ccc1=O`, the cytotoxicity at 10 µM was -131%.
With `CCN(C(c1cccnc1)c1ccc2c(c1)CCC2)S(C)(=O)=O` (stereo not given) the figure was 5.82%; with `CCN1CCC(NC(=O)NCC(O)c2ccc(Cl)c(F)c2)CC1` (stereo not given), -3.82%; with `COc1ccc(-c2ccc(C(=O)NS(C)(=O)=O)c(F)c2)cc1`, 5.7%.
Turning to `COc1cccc(CNC(C)c2ccc(-n3ccnc3)cc2)c1O` (stereo not given), the cytotoxicity at 10 µM was -47.4%.
For `O=C(c1ncncc1Cl)N1CCC2(CCCC2)CC1` the value was 1.06%.
On to `CC(C)(C)c1ccc(C2(C(=O)NCCCS(C)(=O)=O)CC2)cc1`, for which the cytotoxicity at 10 µM was -12.6%.
With `COc1ccc(CNC(=O)C2(C#N)CCCC2)cc1`, the cytotoxicity at 10 µM was -17.7%.
Take `COc1ccc(C2CCCCCN2S(=O)(=O)N(C)C)cc1` (stereo not given): the cytotoxicity at 10 µM was -9.87%.
Regarding `Cc1n[nH]c(C)c1C1CCCN1C(=O)NCC(=O)NC(C)(C)C` (stereo not given), the cytotoxicity at 10 µM is -11.7%.
As for `O=C(c1ccc[nH]1)N1CCc2nnc(Cn3cccn3)n2CC1`, the cytotoxicity at 10 µM was 5.62%.
For `Cc1ncccc1NC(=O)[C@@H]1CCO[C@@H]2CCN(c3ccncn3)C[C@H]21`, the cytotoxicity at 10 µM worked out at 5.59%.
With `COc1cc(N2CCC3(CC2)C(c2ccncc2)CC(=O)N3C)ncn1` (stereo not given), the cytotoxicity at 10 µM is -107%.
Take `Cn1cnc(-c2nc(C(=O)NCCN3CCOCC3)c3ccccn23)c1`: the cytotoxicity at 10 µM is -103%.
`COCC(=O)N1CC[C@@H]2CN(Cc3cccnc3)S(=O)(=O)[C@@H]2CC1`: the cytotoxicity at 10 µM was -113%.
Regarding `Cn1cc(CN2CCCC3(CCN(Cc4cccnc4)C3=O)C2)cn1` (stereo not given), the cytotoxicity at 10 µM is -3.99%.
Turning to `CN(Cc1ccsc1)c1nc(-c2ccccn2)nc2c1CCNCC2`, the cytotoxicity at 10 µM is -6.18%.
For `CC(=O)N[C@@H]1CN(C(=O)c2ccncc2)C[C@H]1c1ccc(C)cc1` the value was 4.58%.
Consider `Cc1cc(CN2CCC(C3CCN(Cc4cccnc4)CC3)C2)[nH]n1` (stereo not given), for which the cytotoxicity at 10 µM stood at 11%.
Regarding `CCc1ccccc1-c1cc(C)nc(N)n1`, the cytotoxicity at 10 µM is 1.12%.
Consider `CCc1nnc(CN2CCC3(CCC(=O)N(C4CCCC4)C3)CC2)o1`, for which the cytotoxicity at 10 µM was -5.16%.
Regarding `CSc1cccc(CNC(=O)[C@H]2CNC[C@@H](C(=O)N3CCOCC3)C2)c1`, the cytotoxicity at 10 µM is -6.91%.
Take `Cc1cc2[nH]c(CN3CCOC(c4ccc(F)cc4)C3)cc(=O)n2n1` (stereo not given): the cytotoxicity at 10 µM was -4.89%.
For the compound `O=C(Nc1ccc(F)c(Cl)c1)N1CCCN([C@H]2COC[C@@H]2O)CC1`, the cytotoxicity at 10 µM was -40.7%.
Take `CC1=NOC(C(=O)N(C)CCCn2nc(C)cc2C)C1` (stereo not given): the cytotoxicity at 10 µM stood at 3.53%.
As for `O=C(CCc1cc2n(n1)CCCN(C(=O)c1ccncc1)C2)NC1CC1`, the cytotoxicity at 10 µM was 12.2%.
Regarding `N[C@H]1CN(S(=O)(=O)N2CCCCCC2)C[C@@H]1c1ccccc1`, the cytotoxicity at 10 µM stood at 2.14%.
Turning to `O=C(CCCn1cncn1)N1CCC2(CCCN(C3CCCC3)C2=O)C1` (stereo not given), the cytotoxicity at 10 µM is -1.8%.
With `Cc1ocnc1C(=O)N[C@H]1CN(CC2CCC2)C[C@@H]1C(C)C` the figure was -2.94%; with `FC(F)(F)C1CN(Cc2cccc(OCc3ccccn3)c2)CCO1` (stereo not given), 1.48%.
Turning to `O=C1Nc2ccccc2C12CCCN(Cc1ccc3c(c1)OCCO3)C2` (stereo not given), the cytotoxicity at 10 µM amounted to 0.529%.
`Cn1cccc1-c1cc(C(=O)NCCc2nnc(N)s2)[nH]n1`: the cytotoxicity at 10 µM was -7.22%.
Consider `OCc1ccc(-c2nccn2CCC2=CCCCC2)o1`, for which the cytotoxicity at 10 µM was determined as 4.19%.
`Cc1cc(-c2ccncc2)ccc1OCC(N)=O`: the cytotoxicity at 10 µM amounted to 18.1%.
As for `COCCC1(CO)CCCN(C(=O)c2cccnc2OC)C1` (stereo not given), the cytotoxicity at 10 µM is -47.8%.
With `CN(C)S(=O)(=O)N1CCN(c2ccnc(N3CCCCC3)n2)CC1` the figure was -1.48%.
In the case of `CC(C)(C)CN1CCCC2(CCN(C(=O)c3ccc(O)nc3)C2)C1` (stereo not given), the cytotoxicity at 10 µM is -0.937%.
As to `CC(C)Oc1cccc(C(=O)C2CCCN(C(=O)c3ncn[nH]3)C2)c1` (stereo not given), the cytotoxicity at 10 µM is -7.53%.
In the case of `COc1cccc(C(=O)N2CCN(Cc3nc(C(C)C)no3)CC2)c1`, the cytotoxicity at 10 µM was -18.7%.
For the compound `Cc1cc(NC(=O)CN2CCc3cncnc3C2)on1`, the cytotoxicity at 10 µM is -17.6%.
Consider `COc1ncccc1NC(=O)C1CCOCC1`, for which the cytotoxicity at 10 µM is -29.8%.
For `COc1ncccc1CNC(=O)Nc1cccnc1N1CCCC1` the value was -10.4%; for `CN(Cc1noc(C2CC2)n1)C1CCN(CCc2cccs2)C1` (stereo not given), -5.98%.
For the compound `OCC1CCCN1c1cc(NCc2ccsc2)ncn1` (stereo not given), the cytotoxicity at 10 µM was 38.8%.
In the case of `CC(O)CN(CC(=O)NC1CCCCC1)c1ccccc1` (stereo not given), the cytotoxicity at 10 µM is -6.08%.
`COCCNC(=O)CN1CCN(c2nc(C)cs2)C(C)C1` (stereo not given): the cytotoxicity at 10 µM is -4.03%.
On to `Cc1nnc(C(C)N2CCN(Cc3ccc(C#N)cc3)CC2)o1` (stereo not given), for which the cytotoxicity at 10 µM was -12.2%.
As for `NC(=O)c1ccc(S(=O)(=O)NC(=O)COc2ccc3c(c2)CCC3)cc1`, the cytotoxicity at 10 µM is -2.27%.
For `CC(C)N1CCN(C(=O)Nc2cnn(CC(N)=O)c2)CC1` the value was -12.2%; for `Cc1cccc(C(=O)NC(CN2CCCC2=O)c2ccccc2)n1` (stereo not given), -9.16%.
Turning to `CN(CC(=O)N1CCCC1Cn1cccn1)c1cnccn1` (stereo not given), the cytotoxicity at 10 µM was -5.1%.
For `O=C(c1cccc2c1OCO2)N1CCCC1c1noc(C2CC2)n1` (stereo not given) the value was -23.2%; for `O=C(CCSc1ccc(F)cc1)NS(=O)(=O)c1ccc2c(c1)OCCO2`, 2.36%.
Take `Cc1oncc1C(=O)N[C@@H]1CN(Cc2ccoc2)C[C@@H]2CCCO[C@@H]21`: the cytotoxicity at 10 µM was -108%.
With `CC(NCc1ccc(OCC(N)=O)cc1)c1ccc(Cl)cc1` (stereo not given) the figure was 11.2%; with `c1coc(CN2CCC(c3ccc4c(c3)OCO4)CC2)c1`, -1.55%.
For `CNC(=O)C1Cn2ccnc2C2(CCN(Cc3cccnc3)CC2)O1` (stereo not given) the value was -3.37%; for `Clc1ccccc1CN1CCc2nc(C3CCCCN3)ncc2C1` (stereo not given), -3.12%.
`Cc1ccccc1CN1C[C@@H]2COC[C@]2(CNC(=O)C2CCC2)C1`: the cytotoxicity at 10 µM was -110%.
On to `Cn1cc(C(=O)N2CC[C@@H]3[C@@H]2CCN3Cc2cccc(F)c2)cn1`, for which the cytotoxicity at 10 µM is -2.21%.
With `Cc1csc(CN2CCC3(CC2)COC(COCC2CC2)C3)n1` (stereo not given) the figure was -108%; with `O=C(O)c1c(-c2cncnc2)ncc2c1CCN(CC1CCOC1)C2` (stereo not given), -102%; with `COCC(=O)N1CCC2(CC1)C(=O)N(Cc1cccnc1)CCN2C`, 0.964%.
As for `CCN1C(=O)CC(c2ccccc2)C12CCN(CC1CCOCC1)CC2` (stereo not given), the cytotoxicity at 10 µM was 3.06%.
For `O=C1COC2(CCN(C(=O)c3ccco3)CC2)CN1Cc1cccnc1` the value was 7.2%; for `c1ccc(OCc2nnc3n2CCN(CC2CCOCC2)C3)nc1`, 1.65%; for `c1cncc(N2CCOCC3(CCCN(c4nncs4)C3)C2)c1` (stereo not given), -1.42%.
With `COCCN1CCN(C=C2NN=C(c3occc3C)O2)CC1` the figure was -49.4%.
